Published values from different studies.
Protocols differ between the studies behind these lines.
Read-out: cell growth or viability

Structure (SMILES)	cell line	assay	conditions	endpoint	result
COCc1ccc(-c2nn(Cc3ccccc3)c3ccccc23)o1	RBE	ATP luminescence	46 µM, 72 h	inhibition	49%
CN1CCN(C(=O)c2ccc(-c3nc4ccc5[nH]ncc5c4c4c3CCCC4)cc2)CC1	MV4-11	resazurin	72 h	GI50	1300 nM
NCCC(=O)Nc1ccccc1/N=c1\cc(-c2ccc3c(c2)OCCO3)oc2cc(F)ccc12	MDA-MB-468	CCK-8	1 µM	inhibition	31.2%
CN(C)CCN(C)C(=O)c1ccc(-c2nc3ccc4[nH]ncc4c3c3c2CCCCC3)cc1	MV4-11	resazurin	72 h	GI50	383 nM
NCC(=O)Nc1ccccc1/N=c1\cc(-c2ccc3c(c2)OCO3)oc2c([N+](=O)[O-])cccc12	MDA-MB-468	CCK-8	1 µM	inhibition	5.28%
O=C(Nc1cccc(Br)c1)c1cccc(S(=O)(=O)N2CCCCCC2)c1	HBL1	ATP luminescence	1 µM, 5 days	viability	101%
CC(C)(C)[C@H](N)C(=O)Nc1ccccc1/N=c1\cc(-c2ccc3c(c2)OCO3)oc2ccccc12	MDA-MB-468	CCK-8	1 µM	inhibition	-1.02%
CCN(Cc1ccccc1C)c1ccc(CO)c(Cl)c1	RBE	ATP luminescence	46 µM, 72 h	inhibition	87%
O=C(NCCN1CCCCC1)c1ccc(-c2nc3ccc4[nH]ncc4c3c3c2CCCC3)cc1	MV4-11	resazurin	72 h	GI50	1700 nM
N[C@@H](CO)C(=O)Nc1ccccc1/N=c1\cc(-c2ccc3c(c2)OCO3)oc2ccccc12	MDA-MB-468	CCK-8	1 µM	inhibition	7.66%
CN(C)CCNC(=O)c1ccc(-c2nc3ccc4[nH]ncc4c3c3c2CCCCC3)nc1	MV4-11	resazurin	72 h	GI50	236 nM
O=C(OCc1ccccc1)n1nc(-c2ccc(CO)o2)c2ccccc21	RBE	ATP luminescence	46 µM, 72 h	inhibition	55%
O=C(Nc1ccccc1/N=c1\cc(-c2ccc3c(c2)OCO3)oc2ccccc12)N1CCNCC1	MDA-MB-468	CCK-8	1 µM	inhibition	-5.89%
OCc1ccc(-c2nn(Cc3ccccc3)c3ccccc23)o1	RBE	ATP luminescence	46 µM, 72 h	inhibition	75%
COc1ccc2/c(=N/c3ccccc3NC(=O)[C@H](C)N)cc(-c3ccc4c(c3)OCCO4)oc2c1	MDA-MB-468	CCK-8	1 µM	inhibition	13.4%
CN(C)CCNC(=O)c1ccc(-c2nc3ccc4[nH]ncc4c3c3c2CC3)cc1	MV4-11	resazurin	72 h	GI50	1300 nM
Cc1ccccc1Cn1nc(-c2ccc(CO)o2)c2ccccc21	RBE	ATP luminescence	46 µM, 72 h	inhibition	61%
O=C(NO)c1ccc(CC(=O)N(CCO)c2ccccc2)cc1	HBL1	ATP luminescence	0.5 µM, 5 days	viability	117%
O=C(NCCCN1CCCCC1)c1ccc(-c2nc3ccc4[nH]ncc4c3c3c2CCCC3)cc1	MV4-11	resazurin	72 h	GI50	2400 nM
COc1cccc(Cn2nc(-c3ccc(CN)o3)c3ccccc32)c1	RBE	ATP luminescence	46 µM, 72 h	inhibition	78%
